Test results published in article PMC3334839 (The Journal of Neuroscience, 2012).

Key:
[1] = target: CB2 receptors; conditions: read-out: binding affinity (Ki) for CB2 receptors; ref Pertwee, 2000; cited from earlier work
[2] = target: T1, rat α2 GlyR (Rattus norvegicus, UniProt P22771); experiment: Whole-cell patch-clamp of IGly in HEK-293 cells expressing α2 GlyRs; format: cell-based; conditions: 10 μM AEA, 5 min sustained, EC2 Gly (20 μM), wild-type α2
T1 sequence (P22771 28-452): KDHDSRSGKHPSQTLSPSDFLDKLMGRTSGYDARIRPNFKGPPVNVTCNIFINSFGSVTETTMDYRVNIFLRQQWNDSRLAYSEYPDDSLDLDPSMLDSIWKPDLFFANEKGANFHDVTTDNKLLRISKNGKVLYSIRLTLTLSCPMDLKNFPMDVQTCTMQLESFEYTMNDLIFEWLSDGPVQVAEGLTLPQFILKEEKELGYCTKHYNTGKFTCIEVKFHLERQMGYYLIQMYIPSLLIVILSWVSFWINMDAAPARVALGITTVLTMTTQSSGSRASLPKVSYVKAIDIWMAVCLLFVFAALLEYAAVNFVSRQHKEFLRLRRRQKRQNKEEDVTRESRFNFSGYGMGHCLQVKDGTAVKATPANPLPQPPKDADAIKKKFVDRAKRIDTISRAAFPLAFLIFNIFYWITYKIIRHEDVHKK

[3] = target: CB1 receptors; conditions: read-out: binding affinity (Ki) for CB1 receptors; ref Pertwee, 2000; cited from earlier work
[4] = target: T2, human 5-HT3A receptor (Homo sapiens, UniProt P46098); format: cell-based
T2 sequence (P46098 24-478): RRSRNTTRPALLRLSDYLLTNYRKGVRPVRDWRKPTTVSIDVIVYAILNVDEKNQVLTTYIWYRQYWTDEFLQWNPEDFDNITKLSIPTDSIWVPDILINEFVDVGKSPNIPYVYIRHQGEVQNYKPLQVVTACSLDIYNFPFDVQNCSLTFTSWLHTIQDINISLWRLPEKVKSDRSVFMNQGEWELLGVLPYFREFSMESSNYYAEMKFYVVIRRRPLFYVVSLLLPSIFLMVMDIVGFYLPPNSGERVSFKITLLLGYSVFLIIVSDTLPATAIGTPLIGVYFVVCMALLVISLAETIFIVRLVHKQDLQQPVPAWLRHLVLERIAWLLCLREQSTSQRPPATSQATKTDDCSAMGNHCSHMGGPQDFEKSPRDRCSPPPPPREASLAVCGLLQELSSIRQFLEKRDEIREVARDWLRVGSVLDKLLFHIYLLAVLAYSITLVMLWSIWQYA
In short: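 Human 5-HT3A receptors (wild-type or point mutant made by site-directed mutagenesis) transfected into HEK-293 cells. Cells recorded 2 d later, trypsin/EDTA-treated 2 h before, lifted, superfused with HEPES-buffered saline (pH 7.4). Whole-cell, CsCl pipette, −60 mV, 20–22°C. 5-HT 30 μM pulses before, during and after continuous 5 min test compound (0.1 μM) incubation; 5–7 cells, mean ± SE.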

[5] = target: T3, human α1 GlyR (Homo sapiens, UniProt P23415); experiment: cell-based; format: cell-based; conditions: for average percent potentiation of IGly: concentration-response (Fig. 1E)
T3 sequence (P23415 29-457): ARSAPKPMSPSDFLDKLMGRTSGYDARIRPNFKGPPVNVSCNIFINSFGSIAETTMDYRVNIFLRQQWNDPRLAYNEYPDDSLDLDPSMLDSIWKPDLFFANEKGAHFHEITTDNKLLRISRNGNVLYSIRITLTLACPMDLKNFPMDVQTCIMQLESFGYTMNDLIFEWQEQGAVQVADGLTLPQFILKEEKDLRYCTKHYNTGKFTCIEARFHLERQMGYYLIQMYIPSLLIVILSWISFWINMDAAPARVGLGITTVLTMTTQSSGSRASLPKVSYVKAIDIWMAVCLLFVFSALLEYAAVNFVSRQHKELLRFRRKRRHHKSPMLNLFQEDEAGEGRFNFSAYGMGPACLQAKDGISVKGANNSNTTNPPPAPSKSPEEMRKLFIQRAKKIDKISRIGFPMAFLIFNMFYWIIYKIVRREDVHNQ

[6] = system: native GlyRs in cultured spinal neurons; experiment: Whole-cell patch-clamp of Gly-activated current; format: cell-based, rat; conditions: for average percent potentiation of IGly: concentration-response (Fig. 1E), EC2 Gly
In short: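 Spinal cords from postnatal day 0 rats, papain-dissociated (20 U/ml, 37°C, 40 min). Plated at 300,000 cells/ml on poly-d-lysine in MEM/10% FBS, cultured ≥10 d, washed 30 min in external solution. Whole-cell, −60 mV, 20–22°C.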

In the case of `CCCCC/C=C\C/C=C\C/C=C\C/C=C\CCCC(=O)NCCO` [AEA, anandamide], the Ki [1] is given as 0.279 to 1.94 µM, the “average percentage potentiation of IGly” value [2] is given as 127 ± 37% and the Ki [3] is given as 0.061 to 0.543 µM. The “effect on 5-HT-activated current” value ([4]; 0.1 μM AEA for 5 min, 5-HT 30 μM, wild-type) was “gradually developing inhibition”, the “time to maximal inhibition of I5-HT” value ([4]; continuous exposure to 0.1 μM AEA) was 5 min and the EC50 [5] was 4.2 ± 1.95 µM. The “time to maximal potentiation of IGly” value ([5]; 1 μM AEA sustained application, α1 homomeric) was 5 min, the “average percentage potentiation of IGly” value ([5]; 1 μM AEA, 5 min sustained application, EC2 Gly, α1 (Fig. 1C)) was 97 ± 16% and the “percentage potentiation of IGly, initial value” ([5]; 1 μM AEA, after 1 min of AEA exposure, HEK-293 cells) was 3 ± 1%. For the same compound, the “average percent potentiation of IGly” value ([5]; 1 μM AEA, EC2 Gly) was 91 ± 9%, the “average percent potentiation of IGly” value ([5]; 3 μM AEA, EC2 Gly) was 311 ± 86% and the “AEA-induced potentiation of IGly, simultaneous application” value ([5]; 10 μM AEA simultaneously applied only with Gly, wild-type α1) was 108 ± 15%. For the same compound, the “average percentage potentiation of IGly” value ([5]; 10 μM AEA, Gly 30 μM) was 102 ± 49%, the “average percentage potentiation of IGly” value ([5]; 10 μM AEA, Gly 100 μM) was 24 ± 6% and the “average percent potentiation of IGly” value ([5]; 10 μM AEA, Gly 10 μM) was 712 ± 96%. The “average percent potentiation of IGly” value ([5]; 30 μM AEA, EC2 Gly) was 824 ± 278%, the “maximal potentiation of α1 GlyRs” value ([5]; AEA applied continuously for 5 min with intermittent Gly) was 700–800% and the “direct activation of current by AEA alone” value ([5]; even at high concentrations (> 30 μM), no Gly, cell type not specified) was “did not trigger detectable current”. For the same compound, the “time to maximal potentiation of IGly” value ([6]; 1 μM AEA sustained application) was 5 min, the “average percentage potentiation of IGly” value ([6]; 1 μM AEA, 5 min sustained application, EC2 Gly (Fig. 1C)) was 86 ± 24% and the “percentage potentiation of IGly, initial value” ([6]; 1 μM AEA, after 1 min of AEA exposure, neurons) was 6 ± 6%. The “average percent potentiation of IGly” value ([6]; 1 μM AEA) was 79 ± 19%, the “average percent potentiation of IGly” value ([6]; 3 μM AEA) was 236 ± 52% and the “average percent potentiation of IGly” value ([6]; 10 μM AEA) was 636 ± 87%. The “average percent potentiation of IGly” value ([6]; 30 μM AEA) was 800 ± 71%.
